Data set [1] can be described thus: Drug level in Dahl salt-sensitive rat left ventricle at 5 mg/kg, sc qd. The settings on record: in vivo, read-out: Drug uptake.
Data set [2] addresses T1, Serine/threonine-protein kinase D1 (Homo sapiens, UniProt Q15139).
T1 sequence (Q15139 whole entry): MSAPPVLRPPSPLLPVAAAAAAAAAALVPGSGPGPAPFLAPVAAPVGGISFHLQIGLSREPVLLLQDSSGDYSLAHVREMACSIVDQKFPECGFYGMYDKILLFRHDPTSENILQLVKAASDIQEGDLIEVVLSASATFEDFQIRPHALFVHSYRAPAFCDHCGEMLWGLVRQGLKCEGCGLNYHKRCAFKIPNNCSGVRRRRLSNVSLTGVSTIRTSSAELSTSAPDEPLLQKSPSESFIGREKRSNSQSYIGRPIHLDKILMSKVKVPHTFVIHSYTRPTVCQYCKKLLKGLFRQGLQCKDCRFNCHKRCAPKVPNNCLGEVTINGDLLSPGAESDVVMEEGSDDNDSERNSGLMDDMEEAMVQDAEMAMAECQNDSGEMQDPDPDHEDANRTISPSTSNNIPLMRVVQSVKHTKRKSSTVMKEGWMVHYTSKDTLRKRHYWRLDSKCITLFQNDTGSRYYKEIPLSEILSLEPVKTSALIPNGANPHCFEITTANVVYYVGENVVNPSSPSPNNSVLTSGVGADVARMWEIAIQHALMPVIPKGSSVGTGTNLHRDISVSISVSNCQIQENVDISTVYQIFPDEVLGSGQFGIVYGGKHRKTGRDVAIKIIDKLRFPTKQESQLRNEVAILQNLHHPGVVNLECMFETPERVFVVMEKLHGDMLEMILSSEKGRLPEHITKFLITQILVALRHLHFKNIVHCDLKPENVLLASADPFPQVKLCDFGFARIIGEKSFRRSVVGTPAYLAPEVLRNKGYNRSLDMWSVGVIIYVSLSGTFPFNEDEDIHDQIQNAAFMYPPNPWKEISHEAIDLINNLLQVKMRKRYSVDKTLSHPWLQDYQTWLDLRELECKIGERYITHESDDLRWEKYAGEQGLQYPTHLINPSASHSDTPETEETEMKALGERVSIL
Nature of the data set: Inhibition of PKD1 assessed as inhibition of HDAC5 neuclear export. Put shortly:
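Neonatal rat ventricular myocytes infected with adenovirus encoding GFP-HDAC5 and plated on gelatin-coated wells. Cells exposed to compound and stimulated with PGF2α for 2 h, then fixed. Cytoplasmic versus nuclear GFP intensity quantified by high-content imaging.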

Data set [3] has as its target T1, Serine/threonine-protein kinase D1. Put plainly: Inhibition of PKD1 by TR-FRET assay. Put shortly: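 Full-length wild-type PKD1 expressed and purified from Sf9 cells, 0.2 μg/mL, in 35 mM Tris-HCl pH 7.5, 5 mM MgCl2, 0.02% Tween-20, 20 μM ATP, 1 mM DTT. Reaction started with 2 μM biotinylated syntide-2 and run 50 min at room temperature. Stopped with EDTA plus europium anti-rabbit IgG, anti-phospho-syntide-2 antibody and streptavidin-APC. LANCE TR-FRET 665/615 ratio read after 1 h. 11-point curves in triplicate gave IC50.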

Another data set concerns Rattus norvegicus. Put plainly: Antihypertensive activity in thoracic aortic banded Sprague-Dawley rat assessed as inhibition of cardia hypertrophy at 5 mg/kg, sc. Type of data set: functional, organism-based. Also on record: dose 5 mg/kg. The settings on record: Aorta. Put shortly: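 Rats fitted with an aortic occlusion cuff or given sham surgery. Dosed 5 mg/kg/day sc in acidified captisol, or vehicle, for 2 weeks. End-point cardiac performance assessed by ultrasound and hemodynamics by direct catheterization.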

In data set [4] the target is Serine/threonine-protein kinase MARK1 (Homo sapiens) (UniProt Q9P0L2). Put plainly: Inhibition of human MARK1. The settings on record: concentration not given here. Put shortly:
(§1)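 Selectivity screen run externally (Invitrogen SelectScreen). Percent inhibition measured at 1 μM compound, mean of 2 measurements.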

Data set [5] deals with T2, Serine/threonine-protein kinase D2 (Homo sapiens, UniProt Q9BZL6).
T2 sequence (Q9BZL6 whole entry): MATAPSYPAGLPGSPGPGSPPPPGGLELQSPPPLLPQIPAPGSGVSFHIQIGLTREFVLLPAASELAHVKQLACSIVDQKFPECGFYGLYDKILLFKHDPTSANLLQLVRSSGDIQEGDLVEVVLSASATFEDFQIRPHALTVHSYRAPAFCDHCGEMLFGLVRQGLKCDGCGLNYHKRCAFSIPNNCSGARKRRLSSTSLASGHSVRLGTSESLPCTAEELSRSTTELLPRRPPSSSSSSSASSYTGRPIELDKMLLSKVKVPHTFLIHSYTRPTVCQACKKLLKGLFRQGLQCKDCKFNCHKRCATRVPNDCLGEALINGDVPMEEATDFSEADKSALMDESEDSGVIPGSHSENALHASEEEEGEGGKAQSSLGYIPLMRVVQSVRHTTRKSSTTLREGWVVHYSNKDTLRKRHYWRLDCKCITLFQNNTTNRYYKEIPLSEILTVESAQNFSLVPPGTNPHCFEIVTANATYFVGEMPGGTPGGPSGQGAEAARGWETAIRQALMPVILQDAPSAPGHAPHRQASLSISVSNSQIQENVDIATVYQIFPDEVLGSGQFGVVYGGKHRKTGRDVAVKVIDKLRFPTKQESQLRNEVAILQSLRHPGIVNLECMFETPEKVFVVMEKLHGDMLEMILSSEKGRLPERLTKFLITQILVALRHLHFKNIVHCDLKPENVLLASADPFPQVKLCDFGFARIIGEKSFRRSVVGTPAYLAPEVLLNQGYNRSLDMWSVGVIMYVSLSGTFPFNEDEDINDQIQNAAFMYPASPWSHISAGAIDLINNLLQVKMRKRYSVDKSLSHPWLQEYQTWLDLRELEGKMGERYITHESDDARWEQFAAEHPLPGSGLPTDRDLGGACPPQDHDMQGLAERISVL
Nature of the data set: Inhibition of PKD2 by TR-FRET assay.

Data set [6] in a line: Volume of distribution at steady state in Sprague-Dawley rat at 2 mg/kg, iv and 5 mg/kg, po. Format: ADME, organism-based. The note with it: in vivo, read-out: Vdss. The gist of the method:
(§2)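 Rats dosed iv 2 mg/kg (n = 2) or po 5 mg/kg (n = 3) in 10% NMP, 10% Cremophor, 80% pH 4.63 buffer. PK parameters derived from iv dosing, reported as mean ± SD.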

The nature of data set [7]: Clearance in Sprague-Dawley rat at 2 mg/kg, iv and 5 mg/kg, po. Type of data set: ADME, organism-based. The settings on record: in vivo. Put shortly:
as §2

Data set [8] can be described thus: Inhibition of alpha1 adrenoceptor.
Another data set relates to Plasma. Put plainly: Drug level in Dahl salt-sensitive rat plasma at 5 mg/kg, sc qd. The note with it: in vivo.
A short description of data set [9]: Half life in rats after 2 mg/kg intravenous dose. Type of data set: ADME, organism-based. The settings on record: Sprague-Dawley, rat, in vivo. The arrangement: dose 2 mg/kg, route intravenous. The gist of the method: as §2
For data set [10], the target named is Calcium/calmodulin-dependent protein kinase type II subunit beta (Homo sapiens) (UniProt Q13554). Nature of the data set: Inhibition of human CaMK2beta. The note with it: concentration not given here. Put shortly:
as §1

Data set [11] addresses Calcium/calmodulin-dependent protein kinase type 1D (Homo sapiens) (UniProt Q8IU85). Put plainly: Inhibition of CaMK1delta. The settings on record: concentration not given here. The gist of the method: as §1
The target of data set [12] is Beta-1 adrenergic receptor (Homo sapiens, UniProt P08588). Nature of the data set: Inhibition of beta-1 adrenoceptor.
Chain of Beta-1 adrenergic receptor (P08588 whole entry): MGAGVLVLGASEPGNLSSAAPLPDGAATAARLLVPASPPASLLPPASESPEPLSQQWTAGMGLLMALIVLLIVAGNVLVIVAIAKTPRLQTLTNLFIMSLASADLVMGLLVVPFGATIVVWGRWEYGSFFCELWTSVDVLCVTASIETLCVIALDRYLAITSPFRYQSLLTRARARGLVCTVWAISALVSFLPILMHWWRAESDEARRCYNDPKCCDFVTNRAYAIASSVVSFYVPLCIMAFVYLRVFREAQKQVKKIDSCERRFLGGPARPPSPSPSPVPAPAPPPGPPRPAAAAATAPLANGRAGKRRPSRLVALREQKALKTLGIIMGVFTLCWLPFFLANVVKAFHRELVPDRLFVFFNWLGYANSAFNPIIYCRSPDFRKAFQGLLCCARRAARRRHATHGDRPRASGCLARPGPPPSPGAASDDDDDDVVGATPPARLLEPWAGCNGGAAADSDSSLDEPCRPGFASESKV

Active and inactive are the calls of the source. The rule behind the calls is not given here.

Chain of Calcium/calmodulin-dependent protein kinase type II subunit beta (Homo sapiens) (Q13554 whole entry): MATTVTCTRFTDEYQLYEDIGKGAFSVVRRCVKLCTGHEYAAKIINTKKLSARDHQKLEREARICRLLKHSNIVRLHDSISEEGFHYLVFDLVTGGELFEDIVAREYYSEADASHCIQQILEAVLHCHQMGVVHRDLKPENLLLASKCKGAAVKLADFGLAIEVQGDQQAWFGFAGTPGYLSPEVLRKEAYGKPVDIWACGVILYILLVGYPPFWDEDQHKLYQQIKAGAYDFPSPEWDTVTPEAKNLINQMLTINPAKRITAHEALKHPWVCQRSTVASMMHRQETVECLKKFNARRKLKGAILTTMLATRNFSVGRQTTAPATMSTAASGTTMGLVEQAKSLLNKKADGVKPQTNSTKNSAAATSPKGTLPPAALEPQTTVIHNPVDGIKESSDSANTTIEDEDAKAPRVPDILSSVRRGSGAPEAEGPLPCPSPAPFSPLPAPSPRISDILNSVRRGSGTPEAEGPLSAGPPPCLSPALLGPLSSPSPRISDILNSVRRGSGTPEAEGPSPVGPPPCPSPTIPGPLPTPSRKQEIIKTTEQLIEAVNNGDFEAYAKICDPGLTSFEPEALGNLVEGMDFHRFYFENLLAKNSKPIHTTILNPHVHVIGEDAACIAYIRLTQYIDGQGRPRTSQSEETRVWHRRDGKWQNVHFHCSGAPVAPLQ
Chain of Calcium/calmodulin-dependent protein kinase type 1D (Homo sapiens) (Q8IU85 whole entry, looked up): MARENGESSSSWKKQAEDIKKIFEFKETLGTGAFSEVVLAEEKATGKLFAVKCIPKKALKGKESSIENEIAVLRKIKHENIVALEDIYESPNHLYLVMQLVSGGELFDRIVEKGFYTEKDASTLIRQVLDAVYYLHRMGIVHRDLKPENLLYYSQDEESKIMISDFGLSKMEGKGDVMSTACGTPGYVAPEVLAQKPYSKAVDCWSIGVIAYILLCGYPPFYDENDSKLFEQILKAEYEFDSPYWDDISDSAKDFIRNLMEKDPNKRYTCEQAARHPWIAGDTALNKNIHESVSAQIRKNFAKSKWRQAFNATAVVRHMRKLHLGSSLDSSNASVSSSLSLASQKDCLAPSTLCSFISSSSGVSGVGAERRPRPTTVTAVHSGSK
Chain of Serine/threonine-protein kinase MARK1 (Homo sapiens) (Q9P0L2 whole entry, looked up): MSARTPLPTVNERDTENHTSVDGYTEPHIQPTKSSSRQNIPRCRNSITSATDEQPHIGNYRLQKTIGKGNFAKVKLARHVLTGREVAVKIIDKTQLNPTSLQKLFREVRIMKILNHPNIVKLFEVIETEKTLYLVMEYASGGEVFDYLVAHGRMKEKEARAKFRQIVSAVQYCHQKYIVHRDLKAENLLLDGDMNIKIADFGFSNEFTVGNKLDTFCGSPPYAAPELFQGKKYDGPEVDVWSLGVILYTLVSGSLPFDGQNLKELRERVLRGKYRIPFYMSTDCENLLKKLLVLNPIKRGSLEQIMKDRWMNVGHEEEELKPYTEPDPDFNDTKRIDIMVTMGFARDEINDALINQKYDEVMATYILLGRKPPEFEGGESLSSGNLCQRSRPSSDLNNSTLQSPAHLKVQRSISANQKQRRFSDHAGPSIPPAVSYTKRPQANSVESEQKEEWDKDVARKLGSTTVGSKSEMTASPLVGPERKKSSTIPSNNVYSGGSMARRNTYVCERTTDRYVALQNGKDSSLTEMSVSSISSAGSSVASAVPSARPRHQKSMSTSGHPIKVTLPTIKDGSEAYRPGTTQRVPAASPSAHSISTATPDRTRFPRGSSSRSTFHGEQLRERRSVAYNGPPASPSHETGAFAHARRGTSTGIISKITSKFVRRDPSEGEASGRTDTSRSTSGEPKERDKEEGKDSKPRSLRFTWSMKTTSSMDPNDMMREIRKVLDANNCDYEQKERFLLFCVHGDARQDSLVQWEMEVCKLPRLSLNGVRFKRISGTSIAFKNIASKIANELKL

As to `NC(=O)c1cc(-c2ccnc(NC3CCCCC3)c2)nc(N2CCNCC2)c1`, the concentration was 12 µM in data set [1] and 230 nM in the data set with Plasma. The EC50 in data set [2] is 77 nM. In addition, the half-maximal inhibitory concentration (IC50) in [3] came out at 1 nM; in data set [5], 9 nM; in [8], 3000 nM; in data set [12], 8.3 µM. Further, in the data set on Rattus norvegicus, the inhibition result was “inactive”. The figures for the inhibition in data set [4], in data set [10] and in [11] were 24%, 3% and 6%, respectively. Besides, in data set [6], the Vd amounted to 22 L/kg. The compound also gave a clearance in data set [7] of 97 mL/min/kg. The same compound had a half-life in [9] of 228 min.
